tested on: Canis familiaris; assay: Total time in minutes elapsed from the initiation of the change until return to the pretest value of blood pressure in coronary sinus of anesthetized dog at intravenous dosage of 10 mg/kg; format: functional, Canis lupus familiaris; conditions: not given

Point of comparison: Cc1cccc(C)c1NC(=O)[C@H]1OC(n2cnc3c(N)ncnc32)[C@H](O)[C@@H]1O (some centres undefined), Duration 30 min. Against it:
- CCOC(=O)CNC(=O)[C@H]1OC(n2cnc3c(N)ncnc32)[C@H](O)[C@@H]1O (some centres undefined) — the same, 30 min
- CCC(=O)c1ccccc1NC(=O)[C@H]1OC(n2cnc3c(N)ncnc32)[C@H](O)[C@@H]1O (some centres undefined) — within 1.5-fold, 40 min
- Nc1ncnc2c1ncn2C1O[C@H](C(=O)N2CCCCC2)[C@@H](O)[C@H]1O (some centres undefined) — 1.5-fold lower, 20 min
- COc1ccccc1N1CCN(C(=O)[C@H]2OC(n3cnc4c(N)ncnc43)[C@H](O)[C@@H]2O)CC1 (some centres undefined) — 2-fold higher, 60 min
- Nc1ncnc2c1ncn2C1O[C@H](C(=O)N2CCOCC2)[C@@H](O)[C@H]1O (some centres undefined) — lower, 0 min
- CN(C)CCNC(=O)[C@H]1OC(n2cnc3c(N)ncnc32)[C@H](O)[C@@H]1O (some centres undefined) — 2-fold lower, 15 min

tested on: Canis familiaris; assay: Total time in minutes elapsed from the initiation of the change until return to the pretest value of heart rate in coronary sinus of anesthetized dog at intravenous dosage of 10 mg/kg; format: functional, Canis lupus familiaris; conditions: not given

Point of comparison: COc1ccccc1N1CCN(C(=O)[C@H]2OC(n3cnc4c(N)ncnc43)[C@H](O)[C@@H]2O)CC1 (some centres undefined), Duration 60 min. Against it:
- Cc1cccc(C)c1NC(=O)[C@H]1OC(n2cnc3c(N)ncnc32)[C@H](O)[C@@H]1O (some centres undefined) — 12-fold lower, 5 min
- CCOC(=O)CNC(=O)[C@H]1OC(n2cnc3c(N)ncnc32)[C@H](O)[C@@H]1O (some centres undefined) — 5.5-fold lower, 11 min
- CCC(=O)c1ccccc1NC(=O)[C@H]1OC(n2cnc3c(N)ncnc32)[C@H](O)[C@@H]1O (some centres undefined) — 1.5-fold lower, 40 min
- Nc1ncnc2c1ncn2C1O[C@H](C(=O)N2CCCCC2)[C@@H](O)[C@H]1O (some centres undefined) — 2-fold lower, 30 min
- Nc1ncnc2c1ncn2C1O[C@H](C(=O)N2CCOCC2)[C@@H](O)[C@H]1O (some centres undefined) — lower, 0 min
- CN(C)CCNC(=O)[C@H]1OC(n2cnc3c(N)ncnc32)[C@H](O)[C@@H]1O (some centres undefined) — 4-fold lower, 15 min

tested on: Canis familiaris; assay: Total time in minutes elapsed from the initiation of the change until return to the pretest value of oxygen partial pressure in coronary sinus of anesthetized dog at intravenous dosage of 10 mg/kg; format: functional, Canis lupus familiaris; conditions: not given
Procedure, shortened: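 Open-chest anesthetized dogs given compound by intravenous injection. Coronary sinus PO2 was monitored, and duration was the total time in minutes from the onset of the change until return to the pretest value.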

Point of comparison: Nc1ncnc2c1ncn2C1O[C@H](C(=O)N2CCCCC2)[C@@H](O)[C@H]1O (some centres undefined), Duration 8 min. Against it:
- Cc1cccc(C)c1NC(=O)[C@H]1OC(n2cnc3c(N)ncnc32)[C@H](O)[C@@H]1O (some centres undefined) — 3.8-fold higher, 30 min
- CCOC(=O)CNC(=O)[C@H]1OC(n2cnc3c(N)ncnc32)[C@H](O)[C@@H]1O (some centres undefined) — 3.8-fold higher, 30 min
- CCC(=O)c1ccccc1NC(=O)[C@H]1OC(n2cnc3c(N)ncnc32)[C@H](O)[C@@H]1O (some centres undefined) — 2-fold higher, 16 min
- COc1ccccc1N1CCN(C(=O)[C@H]2OC(n3cnc4c(N)ncnc43)[C@H](O)[C@@H]2O)CC1 (some centres undefined) — 1.9-fold higher, 15 min
- Nc1ncnc2c1ncn2C1O[C@H](C(=O)N2CCOCC2)[C@@H](O)[C@H]1O (some centres undefined) — lower, 0 min
- CN(C)CCNC(=O)[C@H]1OC(n2cnc3c(N)ncnc32)[C@H](O)[C@@H]1O (some centres undefined) — 4-fold lower, 2 min

tested on: Canis familiaris; assay: Tested for the percent increase in aortic blood pressure (BP) in open chest anesthetized dog at intravenous dosage of 10.00 mg/kg; format: functional, Canis lupus familiaris, Artery; conditions: not given
Procedure, shortened: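 Open-chest anesthetized dogs, compound given iv at the stated dose. Aortic blood pressure is reported as the change from the control (pre-dose) value. Other set-up follows the group's earlier cardiovascular protocol.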

Point of comparison: CCC(=O)c1ccccc1NC(=O)[C@H]1OC(n2cnc3c(N)ncnc32)[C@H](O)[C@@H]1O (some centres undefined), BP 5%. Against it:
- Cc1cccc(C)c1NC(=O)[C@H]1OC(n2cnc3c(N)ncnc32)[C@H](O)[C@@H]1O (some centres undefined) — higher, 13%
- CCOC(=O)CNC(=O)[C@H]1OC(n2cnc3c(N)ncnc32)[C@H](O)[C@@H]1O (some centres undefined) — higher, 6%
- Nc1ncnc2c1ncn2C1O[C@H](C(=O)N2CCCCC2)[C@@H](O)[C@H]1O (some centres undefined) — higher, 7%
- COc1ccccc1N1CCN(C(=O)[C@H]2OC(n3cnc4c(N)ncnc43)[C@H](O)[C@@H]2O)CC1 (some centres undefined) — higher, 7%
- Nc1ncnc2c1ncn2C1O[C@H](C(=O)N2CCOCC2)[C@@H](O)[C@H]1O (some centres undefined) — lower, 0%
- CN(C)CCNC(=O)[C@H]1OC(n2cnc3c(N)ncnc32)[C@H](O)[C@@H]1O (some centres undefined) — the same, 5%

tested on: Canis familiaris; assay: Tested for percent increase in coronary sinus partial pressure of oxygen (PO2) in open chest anesthetized dog at intravenous dosage of 10.00 mg/kg; format: functional, Canis lupus familiaris; conditions: not given

Point of comparison: Nc1ncnc2c1ncn2C1O[C@H](C(=O)N2CCOCC2)[C@@H](O)[C@H]1O (some centres undefined), PO2 0%. Against it:
- Cc1cccc(C)c1NC(=O)[C@H]1OC(n2cnc3c(N)ncnc32)[C@H](O)[C@@H]1O (some centres undefined) — higher, 15%
- CCOC(=O)CNC(=O)[C@H]1OC(n2cnc3c(N)ncnc32)[C@H](O)[C@@H]1O (some centres undefined) — higher, 9%
- CCC(=O)c1ccccc1NC(=O)[C@H]1OC(n2cnc3c(N)ncnc32)[C@H](O)[C@@H]1O (some centres undefined) — higher, 39%
- Nc1ncnc2c1ncn2C1O[C@H](C(=O)N2CCCCC2)[C@@H](O)[C@H]1O (some centres undefined) — higher, 52%
- COc1ccccc1N1CCN(C(=O)[C@H]2OC(n3cnc4c(N)ncnc43)[C@H](O)[C@@H]2O)CC1 (some centres undefined) — higher, 107%
- CN(C)CCNC(=O)[C@H]1OC(n2cnc3c(N)ncnc32)[C@H](O)[C@@H]1O (some centres undefined) — higher, 13%

tested on: not listed separately; assay: Lethal dose in mice after intraperitoneal administration; format: toxicity, organism-based; conditions: mouse, in vivo, ip
Procedure, shortened: (§1)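 Male and female mice, three per dose group, were given the compound by the stated route in increments of 0.5 log doses. The LD50 was estimated as an approximate value.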

Point of comparison: CN(C)CCNC(=O)[C@H]1OC(n2cnc3c(N)ncnc32)[C@H](O)[C@@H]1O (some centres undefined), LD50 20 mg/kg. Against it:
- Cc1cccc(C)c1NC(=O)[C@H]1OC(n2cnc3c(N)ncnc32)[C@H](O)[C@@H]1O (some centres undefined) — higher, > 1000 mg/kg
- CCOC(=O)CNC(=O)[C@H]1OC(n2cnc3c(N)ncnc32)[C@H](O)[C@@H]1O (some centres undefined) — higher, > 300 mg/kg
- CCC(=O)c1ccccc1NC(=O)[C@H]1OC(n2cnc3c(N)ncnc32)[C@H](O)[C@@H]1O (some centres undefined) — higher, > 1000 mg/kg
- Nc1ncnc2c1ncn2C1O[C@H](C(=O)N2CCCCC2)[C@@H](O)[C@H]1O (some centres undefined) — higher, > 1000 mg/kg
- COc1ccccc1N1CCN(C(=O)[C@H]2OC(n3cnc4c(N)ncnc43)[C@H](O)[C@@H]2O)CC1 (some centres undefined) — higher, > 300 mg/kg
- Nc1ncnc2c1ncn2C1O[C@H](C(=O)N2CCOCC2)[C@@H](O)[C@H]1O (some centres undefined) — higher, > 300 mg/kg

tested on: not listed separately; assay: Lethal dose in mice after peroral administration; format: toxicity, organism-based; conditions: mouse, in vivo, po; procedure, shortened: as §1

Point of comparison: CN(C)CCNC(=O)[C@H]1OC(n2cnc3c(N)ncnc32)[C@H](O)[C@@H]1O (some centres undefined), LD50 500 mg/kg. Against it:
- Cc1cccc(C)c1NC(=O)[C@H]1OC(n2cnc3c(N)ncnc32)[C@H](O)[C@@H]1O (some centres undefined) — higher, > 1000 mg/kg
- CCOC(=O)CNC(=O)[C@H]1OC(n2cnc3c(N)ncnc32)[C@H](O)[C@@H]1O (some centres undefined) — not separable, > 300 mg/kg
- CCC(=O)c1ccccc1NC(=O)[C@H]1OC(n2cnc3c(N)ncnc32)[C@H](O)[C@@H]1O (some centres undefined) — higher, > 1000 mg/kg
- Nc1ncnc2c1ncn2C1O[C@H](C(=O)N2CCCCC2)[C@@H](O)[C@H]1O (some centres undefined) — higher, > 1000 mg/kg
- COc1ccccc1N1CCN(C(=O)[C@H]2OC(n3cnc4c(N)ncnc43)[C@H](O)[C@@H]2O)CC1 (some centres undefined) — not separable, > 300 mg/kg
- Nc1ncnc2c1ncn2C1O[C@H](C(=O)N2CCOCC2)[C@@H](O)[C@H]1O (some centres undefined) — not separable, > 300 mg/kg

Reference: ChEMBL document CHEMBL1121608, “Modification of the 5' position of purine nucleosides. 2. Synthesis and some cardiovascular properties of adenosine-5'-(N-substituted)carboxamides” (J Med Chem, 1980)
